# Assay outcomes: PubChem BioAssay, several laboratories
# Rows were chosen to be rich in hits. Some 4.1% of all compounds tested hit in one or more screens of this group.
# KCNK3 inh: human KCNK3 channel inhibition, primary screen. actives 0.84% (n = 340,000). O14649. AID 602410. B-score at 10 µM. CHO-KCNK3 thallium flux, FluxOR fluorescence; stronger effect = lower value;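 active = B-score under library mean minus 4 SD, starting fluorescence ratio at most library mean plus 5 SD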;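 note: more negative B-score means stronger inhibition of thallium flux through KCNK3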
# KCNQ1 pot: potentiates or activates the human KCNQ1 potassium channel; CHO-K1 KCNQ1, thallium flux FluxOR fluorescence; stronger effect = higher value; B-score at 10 µM; actives 0.35% (n = 310,000); AID 2648;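 active = fluorescence ratio B-score, a plate-corrected score, at least three library SD, with initial intensity B-score within 5 SD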
#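 Test system: CHO-K1 cells stably expressing KCNQ1 / Medium: assay buffer / Also added: depolarizing K+/Tl+ stimulus, K2SO4 and Tl2SO4 each 12.5 mM in 5x stock / Incubation: 90 min dye loading and 20 min compound exposure, both at room temperature / Signal: thallium influx via FluxOR fluorescence, kinetic imaging / Evaluation: B score of baseline-normalized fluorescence ratio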
# KCC2 mod: KCC2 (human) Cl- transport modulation; Q9H2X9; KCC2 cells, thallium flux FluoZin-2 fluorescence; B-score of Tl+ flux slope (higher = more flux/activation; lower = inhibition) at 10 µM; actives 2.2% (n = 190,000);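 active = thallium flux slope and its plate-corrected score both differing from the plate sample mean at a set confidence after two filtering rounds, in either direction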;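 note: slope of fluorescence scaled to starting intensity during 10 to 20 s after thallium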
# KCNK9 block: inhibitors of human KCNK9 two-pore domain potassium channel | B-score at 10 µM | AID 488922 | actives 1.2% (n = 310,000) | HEK293 KCNK9, FluxOR thallium flux fluorescence; stronger effect = lower value | Q9NPC2;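 active = ratio B-score over 3 SD below the library mean, with starting fluorescence within 5 SD of its mean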;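 note: negative B-score means less thallium flux so channel inhibition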
# hERG protect: shields human hERG channel from block by proarrhythmic agents | AID 1511 | CHO-hERG, FluxOR thallium flux, dofetilide IC70 present | activation (rescue from dofetilide block), less the hit threshold, % at 10 µM | actives 0.51% (n = 310,000);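 active = activation above the mean of controls blocked by dofetilide plus 5 SD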;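 note: thallium influx through hERG after potassium depolarization seen as dye fluorescence rise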
# Target sequence (Q12809 whole entry, looked up): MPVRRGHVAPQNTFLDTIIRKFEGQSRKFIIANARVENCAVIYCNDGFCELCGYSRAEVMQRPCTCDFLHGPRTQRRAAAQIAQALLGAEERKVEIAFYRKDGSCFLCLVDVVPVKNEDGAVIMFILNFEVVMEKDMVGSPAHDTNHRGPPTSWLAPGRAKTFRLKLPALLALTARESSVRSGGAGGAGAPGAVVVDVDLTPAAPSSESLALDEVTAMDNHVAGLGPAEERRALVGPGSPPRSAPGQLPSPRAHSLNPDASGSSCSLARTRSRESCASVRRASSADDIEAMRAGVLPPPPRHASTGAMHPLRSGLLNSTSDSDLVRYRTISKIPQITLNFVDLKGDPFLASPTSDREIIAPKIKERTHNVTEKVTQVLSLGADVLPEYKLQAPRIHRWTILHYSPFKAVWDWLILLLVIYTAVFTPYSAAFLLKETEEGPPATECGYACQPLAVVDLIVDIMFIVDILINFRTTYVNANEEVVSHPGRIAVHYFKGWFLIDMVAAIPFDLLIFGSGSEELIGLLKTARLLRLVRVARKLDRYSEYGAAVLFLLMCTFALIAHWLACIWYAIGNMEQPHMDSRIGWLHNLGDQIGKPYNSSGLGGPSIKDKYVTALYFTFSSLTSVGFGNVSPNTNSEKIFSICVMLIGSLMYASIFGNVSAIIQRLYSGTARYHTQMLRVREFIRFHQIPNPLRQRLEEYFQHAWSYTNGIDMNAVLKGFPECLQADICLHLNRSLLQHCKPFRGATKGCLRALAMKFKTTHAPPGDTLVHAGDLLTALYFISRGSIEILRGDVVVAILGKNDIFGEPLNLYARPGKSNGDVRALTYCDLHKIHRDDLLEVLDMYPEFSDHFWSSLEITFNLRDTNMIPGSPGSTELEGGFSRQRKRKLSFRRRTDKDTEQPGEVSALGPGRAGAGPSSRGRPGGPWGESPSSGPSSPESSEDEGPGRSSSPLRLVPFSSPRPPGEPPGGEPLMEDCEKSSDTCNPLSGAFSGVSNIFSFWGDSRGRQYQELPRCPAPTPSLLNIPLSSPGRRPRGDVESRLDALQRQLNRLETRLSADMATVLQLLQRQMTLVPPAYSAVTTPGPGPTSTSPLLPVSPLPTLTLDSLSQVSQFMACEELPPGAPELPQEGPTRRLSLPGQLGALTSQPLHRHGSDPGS
# KCNQ1 inh: inhibitors of human KCNQ1 potassium channel; CHO-K1 KCNQ1, FluxOR thallium flux fluorescence; stronger effect = higher value; B-score at 10 µM; actives 1.3% (n = 310,000);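 active = compounds whose thallium flux B-score, printed positive for inhibition, exceeds three library SD while starting fluorescence stays within three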;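 note: channel opened by potassium depolarization with thallium stimulus after 20 min compound exposure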
# KCNK9 block conf: confirmation of human KCNK9 potassium channel inhibitors. shares compounds with KCNK9 block. HEK293 KCNK9 cells, FluxOR thallium flux fluorescence. inhibition, % at 10 µM. actives 43% (n = 4,900). AID 492992;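 active = thallium signal inhibited by more than 5 SD of the compound-free buffer control wells, on both duplicate plates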;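 note: 0% = assay buffer control wells without compound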
# Kir21 sel: tests whether KCNK9 modulators also affect mouse Kir2.1. shares compounds with KCNK9 block. Kir2.1 cells, FluxOR thallium flux fluorescence. inhibition, % at 10 µM. actives 4% (n = 4,900);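 active = thallium signal drop more than 5 SD beyond the mean of the no-compound control wells, seen in both duplicate plates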;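 note: signal is fluorescence rise after thallium addition divided by baseline fluorescence; plate controls were assay buffer only for no effect and full block by chlorpromazine control for full effect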
# HEK293 Tl ctr: non-induced cell nonspecific activity of KCNK9 modulators | shares compounds with KCNK9 block | non-induced KCNK9-HEK293, FluxOR thallium flux | inhibition, % at 10 µM | actives 40% (n = 4,900);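 active = thallium signal drop beyond 5 SD of the untreated control mean, on both duplicate plates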;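 note: plate controls were buffer only IC0 wells for no effect and SID17386958 at its maximal inhibitory level for full effect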
# Active calls of the source: *; i = inactive; / = no result shown.
SMILES,KCNK3 inh,KCNQ1 pot,KCC2 mod,KCNK9 block,hERG protect,KCNQ1 inh,KCNK9 block conf,Kir21 sel,HEK293 Tl ctr
CC(=O)c1ccccc1N(C(=O)c1ccco1)C(C(=O)NC1CCCC1)c1ccc(N2CCOCC2)cc1 (stereo not drawn),i,i,-0.0028,i,-9,i,/,/,/
O=C(NCCN1CCOCC1)c1cc(-c2ccc(Br)cc2)on1,i,i,/,-12*,-10,i,i,i,i
C=CCC1(Cl)C(=O)C(Cl)=C(N2CCN(C)CC2)C1(OC)OC (stereo not drawn),i,i,0.8,i,-1,i,/,/,/
O=C(N/N=C/c1cccs1)c1cc(-c2cccc3ccccc23)n[nH]1,i,i,-0.78,-13*,-5,i,54%*,i,32%*
CC(C)n1nc(C(=O)Nc2nnc(SCc3c(Cl)cccc3Cl)s2)c2ccccc2c1=O,i,i,/,i,-15,i,i,i,i
O=C(Nc1nc2ccccc2s1)c1cc(-c2ccccc2)nn1-c1ccccc1,i,i,1.4,i,-3,i,/,/,/
CCOC(=O)c1c(C)oc2ccc(NS(=O)(=O)c3ccc4c5c(cccc35)C(=O)N4)cc12,i,i,0.031,-10*,-11,i,36%*,i,i
C=CCOc1ccc(/C=C2\SC(=S)N(C(C(=O)O)c3ccccc3)C2=O)cc1 (stereo not drawn),i,i,-2.1,i,-22,i,i,i,i
Cc1ccc(C)c(S(=O)(=O)NCc2ccc(C(=O)N3CCN(C)CC3)cc2)c1,i,i,/,i,-8,i,/,/,/
CCOC(=O)C1(Cc2ccc(OC)cc2)CCN(C(=O)c2cncs2)CC1,i,i,/,i,-5,i,/,/,/
CCc1ccc(OCC(=O)NNC(=O)c2cc(S(=O)(=O)N(C)C)ccc2N2CCCC2)cc1,i,i,/,i,-10,i,i,i,i
O=C(NCC1CC1)C1(C(F)(F)F)CC(CCc2ccccc2)CCCO1 (stereo not drawn),i,i,/,i,-8,i,i,i,i
CCc1nnc(NC(=O)CSc2nnc(C3CCCCC3)n2-c2cccc(Cl)c2)s1,i,i,-0.71,i,-15,i,/,/,/
Cc1ccc(SCC(=O)c2cc(C)c(O)c(C)c2)cc1,i,i,/,i,-6,i,/,/,/
Cc1cc(C)cc(NC2=CC(=O)CC(c3ccco3)C2)c1 (stereo not drawn),i,i,0.33,-12*,-6,i,37%*,i,24%*
Cc1nnc2sc(SCc3ccccc3Cl)nn2c1=O,i,i,0.04,i,-6,i,/,/,/
COc1ccc(OC)c(C(=O)CSc2nccc(-c3ccc(Br)cc3)n2)c1,i,i,0.46,-9.4*,-6,i,i,i,28%*
CC1CCC(NC(=O)c2cc(S(=O)(=O)N(C)C)ccc2N2CCCC2)CC1 (stereo not drawn),i,i,/,i,-9,i,/,/,/
CCOC(=O)c1c(C)c(C)n(Cc2cccc(OC)c2OC)c1C,i,i,-1.2,i,-2,i,/,/,/
CNC(=S)N/N=C/c1c(C(=O)OC)cnn1-c1ccc(F)cc1F,i,i,2.2,i,-3,i,/,/,/
CCN1C(=O)c2cccc3c(NC(=O)C4CCCCC4)ccc1c23,i,i,/,i,0,i,/,/,/
Cc1onc(-c2c(F)cccc2Cl)c1C(=O)OCC(=O)NC(c1ccccc1)c1ccccc1,i,i,0.021,-8.3*,-12,i,25%*,i,29%*
COc1cc(OC)nc(Oc2ccccc2C(=O)Oc2cccc(C)c2)n1,i,i,-1.4,-9.5*,0,i,34%*,i,36%*
O=C(NCC1CCCO1)c1cc2c([nH]c3ccccc32)c(-c2cccc(Cl)c2)n1 (stereo not drawn),i,i,/,-11*,-35,12*,i,i,i
COc1cc(OC)c(C(=O)/C=C/c2ccc(OCc3ccccc3)c(OC)c2)c(OC)c1,i,i,/,i,-6,i,/,/,/
SMILES,KCNK3 inh,KCNQ1 pot,KCC2 mod,KCNK9 block,hERG protect,KCNQ1 inh,KCNK9 block conf,Kir21 sel,HEK293 Tl ctr
Fc1ccc(Cn2nnnc2C(c2ccc(Cl)cc2)N2CCSCC2)cc1 (stereo not drawn),i,i,-0.26,-9.4*,-8,i,40%*,i,44%*
S=c1nc2ccccc2c2nc(-c3ccccc3Cl)[nH]n12,i,i,/,i,-3,i,/,/,/
Cc1sc2ncn(CC(=O)N3CCCCC3)c(=O)c2c1C,i,i,-0.023,i,-1,i,/,/,/
CCN1/C(=C/c2ccc3ccccc3[n+]2CC)C=Cc2ccccc21,-9*,i,-3.6,-18*,-38,13*,86%*,94%*,59%*
Cc1cccc(-n2nc(C(=O)Nc3ccccc3)n3c(=O)cc(-c4ccccc4)nc23)c1,i,i,-0.43,i,-11,i,i,i,i
CSc1cccc(NC(=O)C2CC(=O)N(Cc3ccccc3)C2)c1 (stereo not drawn),i,i,/,i,-10,i,/,/,/
Cc1ccccc1C1CCCN(Cc2nc(C3CC3)no2)C1 (stereo not drawn),i,i,0.22,i,-7,i,i,i,i
CCn1c(CC(=O)Nc2ccc(Cl)c(Cl)c2)nnc1SCc1ccc(Cl)cc1,i,i,1.3,i,-2,i,/,/,/
CCn1nc([N+](=O)[O-])c(C(C#N)c2nc3cc(C(F)(F)F)ccc3s2)c(Cl)c1=O (stereo not drawn),i,i,-5.7*,i,-9,i,i,i,i
COc1cc(NC(=O)c2ccc(F)cc2)c(OC)cc1Cl,i,i,0.55,i,-6,i,/,/,/
c1cc2c(cc1NC1CCCCCC1)OCO2,i,i,/,i,-8,i,/,/,/
COc1ccc2[nH]c(C)c(CCN(Cc3cccs3)C(=S)Nc3cccc(F)c3)c2c1,-12*,i,/,-14*,-20,i,55%*,i,31%*
CCc1nnc(NC(=O)CSc2nnc(-c3ccccc3OC)n2-c2ccc(C)cc2)s1,i,i,-1.5,i,-4,i,/,/,/
CN(C)CC(=O)N1c2ccccc2Sc2ccc(Cl)cc21,i,i,-0.93,i,-8,i,/,/,/
